Measurements from ChEMBL document CHEMBL4007404, “Identification of High-Potency Human TLR8 and Dual TLR7/TLR8 Agonists in Pyrimidine-2,4-diamines” (J Med Chem, 2017).
Activity calls are given as the source filed them. No cut-off for these calls is given here.

Tests used:
[1] = target: T1, Toll-like receptor 8 (Homo sapiens) (UniProt Q9NR97); assay: Agonist activity at TLR8 in human CD141 positive conventional dendritic cells assessed as upregulation of CD80 expression after 16 hrs by efluor 780 dye based flow cytometry
T1 sequence (whole entry): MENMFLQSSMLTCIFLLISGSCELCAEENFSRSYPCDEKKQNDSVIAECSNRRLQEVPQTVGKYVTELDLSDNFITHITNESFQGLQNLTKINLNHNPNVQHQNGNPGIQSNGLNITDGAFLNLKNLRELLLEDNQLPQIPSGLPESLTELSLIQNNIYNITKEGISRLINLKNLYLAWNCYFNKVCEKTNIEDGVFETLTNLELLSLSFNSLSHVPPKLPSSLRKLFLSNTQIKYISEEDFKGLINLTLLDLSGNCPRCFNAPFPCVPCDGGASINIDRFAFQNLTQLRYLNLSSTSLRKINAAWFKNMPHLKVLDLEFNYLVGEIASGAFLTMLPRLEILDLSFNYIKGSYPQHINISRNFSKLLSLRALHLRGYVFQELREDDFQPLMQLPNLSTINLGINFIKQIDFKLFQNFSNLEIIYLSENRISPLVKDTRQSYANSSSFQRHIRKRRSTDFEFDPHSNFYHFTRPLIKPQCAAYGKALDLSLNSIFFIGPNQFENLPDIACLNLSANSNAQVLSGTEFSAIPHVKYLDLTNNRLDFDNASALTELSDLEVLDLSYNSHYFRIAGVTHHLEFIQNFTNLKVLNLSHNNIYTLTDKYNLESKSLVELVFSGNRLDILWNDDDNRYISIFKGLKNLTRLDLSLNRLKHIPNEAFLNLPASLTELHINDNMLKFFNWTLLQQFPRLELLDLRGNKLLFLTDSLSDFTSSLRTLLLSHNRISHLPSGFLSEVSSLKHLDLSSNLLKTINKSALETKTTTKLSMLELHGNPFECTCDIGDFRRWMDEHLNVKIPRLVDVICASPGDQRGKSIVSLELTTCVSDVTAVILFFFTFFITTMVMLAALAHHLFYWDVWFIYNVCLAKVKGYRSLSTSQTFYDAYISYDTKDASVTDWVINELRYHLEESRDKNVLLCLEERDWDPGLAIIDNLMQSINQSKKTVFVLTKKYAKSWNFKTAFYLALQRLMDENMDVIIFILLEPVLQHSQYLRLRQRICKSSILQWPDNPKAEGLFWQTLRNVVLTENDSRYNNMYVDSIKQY
Procedure, shortened: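 Human PBMCs were incubated with serial compound dilutions at 37 °C for 16 h, with DMSO controls. Cells were stained with eFluor780 viability dye, then lineage and DC antibodies plus CD80 PE, and fixed. 250,000 gated events were acquired. pDCs were gated as Live Lin⁻ CD123⁺ CD303⁺ CD304⁺ HLA-DR⁺. cDCs were gated as Lin⁻ CD1c⁺ CD141⁻ CD11c⁺ HLA-DR⁺ or Lin⁻ CD141⁺ CD1c⁻ HLA-DR⁺. Median fluorescence intensity was quantified.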

[2] = target: T1, Toll-like receptor 8 (Homo sapiens); assay: Agonist activity at human TLR8 expressed in HEK293 cells co-expressing secreted alkaline phosphatase assessed as induction of NF-kappaB/AP-1 promoter activity by measuring increase in secreted alkaline phosphatase level at 100 uM by spectrophotometric method; type: cell-based
Procedure, shortened: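 HEK293 cells stably co-transfected with human TLR8 and NF-κB/AP-1-driven secreted alkaline phosphatase, kept in selection medium. Cells seeded at ~10⁵ cells/ml in 384-well plates with graded stimulus concentrations. Supernatant sAP read spectrophotometrically at 620 nm with an alkaline phosphatase-specific chromogen. TLR-2/-3/-4/-5/-9 reporter lines served as counter-screens.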

[3] = target: T2, Toll-like receptor 7 (Homo sapiens) (UniProt Q9NYK1); assay: Agonist activity at TLR7 in human PBMC assessed as induction of IFN-alpha production after 16 hrs by multiplexed immunoassay
T2 sequence (whole entry): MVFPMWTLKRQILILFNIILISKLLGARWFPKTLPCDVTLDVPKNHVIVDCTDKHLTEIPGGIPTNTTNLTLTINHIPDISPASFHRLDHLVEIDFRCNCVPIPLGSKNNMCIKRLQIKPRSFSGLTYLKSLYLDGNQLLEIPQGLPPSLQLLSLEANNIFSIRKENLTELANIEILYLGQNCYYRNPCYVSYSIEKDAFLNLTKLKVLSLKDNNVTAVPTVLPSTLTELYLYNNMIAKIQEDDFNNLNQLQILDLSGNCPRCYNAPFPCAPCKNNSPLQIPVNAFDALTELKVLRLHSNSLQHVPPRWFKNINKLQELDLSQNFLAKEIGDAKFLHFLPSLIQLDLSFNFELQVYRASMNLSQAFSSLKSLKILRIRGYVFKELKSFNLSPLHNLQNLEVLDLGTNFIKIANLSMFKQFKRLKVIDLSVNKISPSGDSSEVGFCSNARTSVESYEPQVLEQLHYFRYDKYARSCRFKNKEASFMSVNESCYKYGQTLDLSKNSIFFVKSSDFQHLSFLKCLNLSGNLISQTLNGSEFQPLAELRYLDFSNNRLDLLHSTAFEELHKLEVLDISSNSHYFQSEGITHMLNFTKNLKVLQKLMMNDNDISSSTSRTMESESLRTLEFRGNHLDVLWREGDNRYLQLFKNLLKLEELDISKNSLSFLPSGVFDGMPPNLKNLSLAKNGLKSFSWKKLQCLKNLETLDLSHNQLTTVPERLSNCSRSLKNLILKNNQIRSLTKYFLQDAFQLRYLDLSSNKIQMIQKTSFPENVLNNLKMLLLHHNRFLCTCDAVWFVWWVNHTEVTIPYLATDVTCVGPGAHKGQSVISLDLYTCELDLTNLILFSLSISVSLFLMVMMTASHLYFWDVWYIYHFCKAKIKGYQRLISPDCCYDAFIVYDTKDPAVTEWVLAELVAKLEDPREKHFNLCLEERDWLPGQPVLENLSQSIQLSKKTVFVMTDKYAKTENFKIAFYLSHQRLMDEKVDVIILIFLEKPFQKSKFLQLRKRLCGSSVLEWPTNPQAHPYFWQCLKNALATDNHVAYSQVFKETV
Procedure, shortened: (§1)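 Fresh human PBMCs were isolated from venous blood in cell preparation tubes. They were stimulated at 10^5 cells per well for 16 h with graded compound concentrations. Supernatants were taken off by centrifugation and assayed in duplicate on a 41-analyte magnetic bead cytokine/chemokine multiplex panel. Panel analytes include IFN-α2, IFN-γ, IL-12 (p40) and TNF-α.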

[4] = target: T1, Toll-like receptor 8 (Homo sapiens); assay: Agonist activity at TLR8 in human PBMC assessed as induction of IL-12p40 production after 16 hrs by multiplexed immunoassay; procedure, shortened: as §1
[5] = target: T1, Toll-like receptor 8 (Homo sapiens); assay: Agonist activity at TLR8 in human PBMC assessed as induction of TNF-alpha production after 16 hrs by multiplexed immunoassay; procedure, shortened: as §1
[6] = target: T1, Toll-like receptor 8 (Homo sapiens); assay: Agonist activity at TLR8 in human PBMC assessed as induction of IFN-gamma production after 16 hrs by multiplexed immunoassay; procedure, shortened: as §1

| Structure (SMILES) | Activity [1] | Activity [2] | Activity [3] | Activity [4] | Activity [5] | Activity [6] |
| --- | --- | --- | --- | --- | --- | --- |
| CCCCNc1nc(N)nc(C)c1CCCN1CCOCC1 | Active |  |  |  |  |  |
| CCCCNc1nc(N)nc(C)c1CCCC1CCCCC1 |  | inactive |  |  |  |  |
| CCCCNc1nc(N)nc(C)c1CCCn1c(C)nc2ccccc21 |  |  | Active | Active | Active | Active |
| CCCCNc1nc(N)nc(C)c1CCCN1CCCCC1 |  |  |  | Active | Active | Active |
| CCCCNc1nc(N)nc(C)c1CCCc1ccccc1 |  |  | Active |  |  | inactive |
| CCCCNc1nc(N)nc(C)c1CCCN1Cc2ccccc2C1 |  |  |  | Active | Active | Active |
| CCCCNc1nc(N)nc(C)c1C#CCc1ccccc1 |  | inactive |  |  |  |  |
